Reference: ChEMBL document CHEMBL3045132, “Synthesis and antiviral activity of novel chiral cyanoacrylate derivatives” (2005)

Tests used:
Format in all cases: functional
A-431 = assay: Antiproliferative activity against Homo sapiens (human) A431 cells at 5 uM measured after 72 hr by MTT assay; details: A-431, 72 h
How it was run: (§1)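 Cells plated at 3 × 10³/well in F-12 (PC3) or RPMI 1640 (A431) with 10% fetal bovine serum; compounds dissolved in DMSO, diluted in medium, exposed 72 h; vehicle control 0.1% DMSO. MTT cleavage to formazan read at 550 nm. Inhibition rate (%) = (A1 − A2)/A1 × 100, A1 untreated and A2 treated mean optical density; values as mean ± s.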

PC-3 = assay: Antiproliferative activity against Homo sapiens (human) PC3 cells at 5 uM measured after 72 hr by MTT assay; details: PC-3, 72 h; how it was run: as §1
Echinochloa crus-galli [1] = assay: Herbicidal activity against Echinochloa crus-galli (barnyard grass) assessed as inhibition effect at 1500 g/ha sprayed to the stem and leaves after seed germination
How it was run: (§2)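 Post-emergence: compounds sprayed onto stems and leaves after seed germination; equal amount of water sprayed as control. Aerial tissue fresh weight measured 10 days after treatment; activity expressed as percent inhibition of aerial fresh weight.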

Amaranthus retroflexus [2] = assay: Herbicidal activity against Amaranthus retroflexus assessed as inhibition effect at 1500 g/ha sprayed soil immediately after seed planting
How it was run: (§3)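 Pre-emergence: compounds sprayed onto soil immediately after seed planting; equal amount of water sprayed as control. Aerial tissue fresh weight measured 10 days after treatment; activity expressed as percent inhibition of aerial fresh weight.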

Tobacco mosaic virus [3] = assay: Antiviral activity against Tobacco mosaic virus (TMV) inoculated in left side of Nicotiana tabacum L. leaves assessed as inhibition of local lesion number at 500 mg/l measured after 3 to 4 days
How it was run: (§4)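 Half-leaf test on Nicotiana tabacum L.: TMV mixed with an equal volume of compound solution for 30 min, then inoculated on the left half-leaf; right half received virus plus solvent as control. Local lesions counted 3-4 days after inoculation; three repetitions. Inhibition (%) = (control lesions − treated lesions)/control lesions.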

Echinochloa crus-galli [4] = assay: Herbicidal activity against Echinochloa crus-galli (barnyard grass) assessed as inhibition effect at 1500 g/ha sprayed soil immediately after seed planting; how it was run: as §3
[5] = system: Brassica rapa subsp. oleifera; assay: Herbicidal activity against Brassica rapa subsp. oleifera assessed as inhibition effect at 1500 g/ha sprayed to the stem and leaves after seed germination; how it was run: as §2
Amaranthus retroflexus [6] = assay: Herbicidal activity against Amaranthus retroflexus assessed as inhibition effect at 1500 g/ha sprayed to the stem and leaves after seed germination; how it was run: as §2
[7] = system: Brassica rapa subsp. oleifera; assay: Herbicidal activity against Brassica rapa subsp. oleifera assessed as inhibition effect at 1500 g/ha sprayed soil immediately after seed planting; how it was run: as §3
Tobacco mosaic virus [8] = assay: Antiviral activity against Tobacco mosaic virus (TMV) inoculated in whole leaves of Nicotiana tabacum L. assessed as curative effect measured as local lesion number at 500 mg/l after 3 to 4 days
How it was run: (§5)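 Same-age N. tabacum L. leaves dipped-inoculated over the whole leaf with TMV at 6 × 10^-3 mg/mL, then washed with water and dried. Compound solution smeared on left half, solvent on right half as control. Local lesions counted 3-4 days after inoculation; three repetitions. Inhibition (%) calculated from control versus treated average lesion numbers.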

Tobacco mosaic virus [9] = assay: Antiviral activity against Tobacco mosaic virus (TMV) inoculated in whole leaves of Nicotiana tabacum L. assessed as curative effect measured as local lesion number at 50 mg/l after 3 to 4 days; how it was run: as §5
Tobacco mosaic virus [10] = assay: Antiviral activity against Tobacco mosaic virus (TMV) inoculated in left side of Nicotiana tabacum L. leaves assessed as inhibition of local lesion number at 50 mg/l measured after 3 to 4 days; how it was run: as §4

Q: How did the inhibition at 5 µM (A-431) turn out when `O=c1[nH]cc(F)c(=O)[nH]1` [FLUOROURACIL] was run?
A: Its inhibition at 5 µM is 30.7%.

Q: What about the inhibition at 5 µM (PC-3) of the same compound?
A: The inhibition at 5 µM was 41.1%.

Q: `CCOC(=O)/C(C#N)=C(/Nc1ccc([N+](=O)[O-])cc1)N[C@@H](C)c1ccccc1` was tested. Which inhibition at 1500 g/ha (Echinochloa crus-galli [1]) did it give?
A: Its inhibition at 1500 g/ha is 13.3%.

Q: And the inhibition at 1500 g/ha (Amaranthus retroflexus [2])?
A: Its inhibition at 1500 g/ha is 0%.

Q: What about the inhibition at 500 µg/mL (Tobacco mosaic virus [3]) of the same compound?
A: The inhibition at 500 µg/mL was 5.3%.

Q: And the inhibition at 5 µM (A-431)?
A: The inhibition at 5 µM was 18.1%.

Q: And the inhibition at 5 µM (PC-3)?
A: The inhibition at 5 µM was 0.7%.

Q: What about the inhibition at 1500 g/ha (Echinochloa crus-galli [4]) of the same compound?
A: Its inhibition at 1500 g/ha is 14.3%.

Q: What about the inhibition at 1500 g/ha [5] of the same compound?
A: The inhibition at 1500 g/ha was 32.1%.

Q: What about the inhibition at 1500 g/ha (Amaranthus retroflexus [6]) of the same compound?
A: The inhibition at 1500 g/ha was 0%.

Q: And the inhibition at 1500 g/ha [7]?
A: The inhibition at 1500 g/ha was 25%.

Q: What about the inhibition at 500 µg/mL (Tobacco mosaic virus [8]) of the same compound?
A: The inhibition at 500 µg/mL was 13.1%.

Q: Which results are given for `CCOC(=O)/C(C#N)=C(/NNC(=O)c1cc(OC)c(OC)c(OC)c1)N[C@@H](C)c1ccccc1`?
A: inhibition at 1500 g/ha (Echinochloa crus-galli [1]): 0%; inhibition at 1500 g/ha (Amaranthus retroflexus [2]): 10.5%; inhibition at 500 µg/mL (Tobacco mosaic virus [3]): 7.5%; inhibition at 5 µM (A-431): 29.4%; inhibition at 5 µM (PC-3): 3.2%; inhibition at 1500 g/ha (Echinochloa crus-galli [4]): 7.14%; inhibition at 1500 g/ha [5]: 18.8%; inhibition at 1500 g/ha (Amaranthus retroflexus [6]): 0%; inhibition at 1500 g/ha [7]: 0%; inhibition at 500 µg/mL (Tobacco mosaic virus [8]): 12.1%

Q: What does the source list for `CCOC(=O)/C(C#N)=C(/Nc1ccc(Br)cc1)N[C@@H](C)c1ccccc1`?
A: inhibition at 1500 g/ha (Echinochloa crus-galli [1]): 34.3%; inhibition at 1500 g/ha (Amaranthus retroflexus [2]): 0%; inhibition at 500 µg/mL (Tobacco mosaic virus [3]): 0%; inhibition at 5 µM (A-431): 19.3%; inhibition at 5 µM (PC-3): 24.7%; inhibition at 1500 g/ha (Echinochloa crus-galli [4]): 10%; inhibition at 1500 g/ha [5]: 35.3%; inhibition at 1500 g/ha (Amaranthus retroflexus [6]): 0%; inhibition at 1500 g/ha [7]: 1.29%; inhibition at 500 µg/mL (Tobacco mosaic virus [8]): 3.4%

Q: `CNCC(=O)N[C@@H](CO)C(=O)N[C@H]1[C@H](O)[C@@H](O)[C@H](n2ccc(N)nc2=O)O[C@@H]1C(N)=O` [NINGNANMYCIN] was tested. Which inhibition at 500 µg/mL (Tobacco mosaic virus [3]) did it give?
A: The inhibition at 500 µg/mL was 88.9%.

Q: And the inhibition at 500 µg/mL (Tobacco mosaic virus [8])?
A: Its inhibition at 500 µg/mL is 28.9%.

Q: `CCOC(=O)/C(C#N)=C(/Nc1ccc(C(F)(F)F)cc1)N[C@H](C)c1ccccc1` was tested. Which inhibition at 1500 g/ha (Echinochloa crus-galli [1]) did it give?
A: Its inhibition at 1500 g/ha is 2.86%.

Q: What about the inhibition at 1500 g/ha (Amaranthus retroflexus [2]) of the same compound?
A: The inhibition at 1500 g/ha was 0%.

Q: And the inhibition at 500 µg/mL (Tobacco mosaic virus [3])?
A: Its inhibition at 500 µg/mL is 28.9%.

Q: And the inhibition at 5 µM (A-431)?
A: Its inhibition at 5 µM is 43.1%.

Q: And the inhibition at 5 µM (PC-3)?
A: Its inhibition at 5 µM is 59.4%.

Q: And the inhibition at 1500 g/ha (Echinochloa crus-galli [4])?
A: Its inhibition at 1500 g/ha is 11.4%.

Q: And the inhibition at 1500 g/ha [5]?
A: Its inhibition at 1500 g/ha is 0%.

Q: What about the inhibition at 1500 g/ha (Amaranthus retroflexus [6]) of the same compound?
A: The inhibition at 1500 g/ha was 0%.

Q: And the inhibition at 1500 g/ha [7]?
A: The inhibition at 1500 g/ha was 16.1%.

Q: And the inhibition at 500 µg/mL (Tobacco mosaic virus [8])?
A: The inhibition at 500 µg/mL was 39.1%.

Q: For `CCOC(=O)/C(C#N)=C(/Nc1ccc(C(F)(F)F)cc1)N[C@@H](C)c1ccccc1`, which inhibition at 1500 g/ha (Echinochloa crus-galli [1]) is on record?
A: The inhibition at 1500 g/ha was 5.71%.

Q: And the inhibition at 1500 g/ha (Amaranthus retroflexus [2])?
A: The inhibition at 1500 g/ha was 10.5%.

Q: What about the inhibition at 500 µg/mL (Tobacco mosaic virus [3]) of the same compound?
A: Its inhibition at 500 µg/mL is 6.1%.

Q: And the inhibition at 5 µM (A-431)?
A: The inhibition at 5 µM was 39.9%.

Q: What about the inhibition at 5 µM (PC-3) of the same compound?
A: The inhibition at 5 µM was 49.1%.

Q: And the inhibition at 1500 g/ha (Echinochloa crus-galli [4])?
A: The inhibition at 1500 g/ha was 10%.

Q: What about the inhibition at 1500 g/ha [5] of the same compound?
A: The inhibition at 1500 g/ha was 30.5%.

Q: What about the inhibition at 1500 g/ha (Amaranthus retroflexus [6]) of the same compound?
A: The inhibition at 1500 g/ha was 0%.

Q: And the inhibition at 1500 g/ha [7]?
A: Its inhibition at 1500 g/ha is 21.4%.

Q: And the inhibition at 500 µg/mL (Tobacco mosaic virus [8])?
A: The inhibition at 500 µg/mL was 15.2%.

Q: What does the source list for `CCOC(=O)/C(C#N)=C(/Nc1ccc([N+](=O)[O-])cc1)N[C@H](C)c1ccccc1`?
A: inhibition at 1500 g/ha (Echinochloa crus-galli [1]): 0%; inhibition at 1500 g/ha (Amaranthus retroflexus [2]): 0%; inhibition at 500 µg/mL (Tobacco mosaic virus [3]): 89.1%; inhibition at 5 µM (A-431): 23.6%; inhibition at 5 µM (PC-3): 2.9%; inhibition at 1500 g/ha (Echinochloa crus-galli [4]): 18.6%; inhibition at 1500 g/ha [5]: 17.2%; inhibition at 1500 g/ha (Amaranthus retroflexus [6]): 0%; inhibition at 1500 g/ha [7]: 21.4%; inhibition at 500 µg/mL (Tobacco mosaic virus [8]): 43.1%

Q: Which inhibition at 50 µg/mL (Tobacco mosaic virus [9]) does the source give for `COc1ccc2c3c(c4cc(OC)c(OC)cc4c2c1)C[C@H]1CCCN1C3` [(-)-ANTOFINE] here?
A: Its inhibition at 50 µg/mL is 29.2%.

Q: And the inhibition at 50 µg/mL (Tobacco mosaic virus [10])?
A: The inhibition at 50 µg/mL was 14%.

Q: Which inhibition at 1500 g/ha (Echinochloa crus-galli [1]) does the source give for `CCOC(=O)/C(C#N)=C(/Nc1ccc(Br)cc1)N[C@H](C)c1ccccc1` here?
A: The inhibition at 1500 g/ha was 0%.

Q: And the inhibition at 1500 g/ha (Amaranthus retroflexus [2])?
A: The inhibition at 1500 g/ha was 0%.

Q: And the inhibition at 500 µg/mL (Tobacco mosaic virus [3])?
A: The inhibition at 500 µg/mL was 53.4%.

Q: And the inhibition at 5 µM (A-431)?
A: The inhibition at 5 µM was 16.1%.

Q: And the inhibition at 5 µM (PC-3)?
A: Its inhibition at 5 µM is 1.5%.

Q: And the inhibition at 1500 g/ha (Echinochloa crus-galli [4])?
A: Its inhibition at 1500 g/ha is 4.29%.

Q: What about the inhibition at 1500 g/ha [5] of the same compound?
A: Its inhibition at 1500 g/ha is 10.9%.

Q: What about the inhibition at 1500 g/ha (Amaranthus retroflexus [6]) of the same compound?
A: The inhibition at 1500 g/ha was 0%.

Q: What about the inhibition at 1500 g/ha [7] of the same compound?
A: The inhibition at 1500 g/ha was 5.38%.

Q: What about the inhibition at 500 µg/mL (Tobacco mosaic virus [8]) of the same compound?
A: Its inhibition at 500 µg/mL is 12.3%.

Q: `CCOC(=O)/C(C#N)=C(/NNC(=O)c1cc(OC)c(OC)c(OC)c1)N[C@H](C)c1ccccc1` was tested. Which inhibition at 1500 g/ha (Echinochloa crus-galli [1]) did it give?
A: The inhibition at 1500 g/ha was 7.62%.

Q: What about the inhibition at 1500 g/ha (Amaranthus retroflexus [2]) of the same compound?
A: Its inhibition at 1500 g/ha is 26.3%.

Q: And the inhibition at 500 µg/mL (Tobacco mosaic virus [3])?
A: The inhibition at 500 µg/mL was 46.4%.

Q: And the inhibition at 5 µM (A-431)?
A: Its inhibition at 5 µM is 25.1%.

Q: And the inhibition at 5 µM (PC-3)?
A: The inhibition at 5 µM was 32.1%.

Q: What about the inhibition at 1500 g/ha (Echinochloa crus-galli [4]) of the same compound?
A: Its inhibition at 1500 g/ha is 5.71%.

Q: And the inhibition at 1500 g/ha [5]?
A: The inhibition at 1500 g/ha was 3.13%.

Q: What about the inhibition at 1500 g/ha (Amaranthus retroflexus [6]) of the same compound?
A: Its inhibition at 1500 g/ha is 0%.

Q: What about the inhibition at 1500 g/ha [7] of the same compound?
A: The inhibition at 1500 g/ha was 0%.

Q: And the inhibition at 500 µg/mL (Tobacco mosaic virus [8])?
A: The inhibition at 500 µg/mL was 26.7%.
